Data: ChEMBL document CHEMBL4513216, “Probing the Open Global Health Chemical Diversity Library for Multistage-Active Starting Points for Next-Generation Antimalarials” (ACS Infect Dis, 2020)

Assay: Toxicity liver stage against HepG2, at 10uM
Assay type: cell-based
Set-up: test concentration 10 uM, cell line HepG2-A16-CD81EGFP
Conditions: human, HepG2-A16-CD81EGFP cells; read-out: INHIBITION
Outline: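 Uninfected HepG2-A16-CD81EGFP cells, 3 × 10^3 per well, 1536-well, plated on prespotted compound at 10 μM final, parasite-free screening media added to match infected plates; puromycin 10 μM positive, DMSO 0.5% negative; run in parallel with 48 h PbLuc assay at 37 °C, 5% CO2; viability by CellTiter-Glo luminescence, normalized to controls.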

SMILES | cytotoxicity at 10 µM [%]
CCn1c(=NC(=O)CSCC(=O)Nc2nccs2)sc2ccccc21 | -2.17
c1ncc2c(n1)CN(CC1CCCCO1)CC2 (centres undefined) | 2.93
CCS(=O)(=O)N1CCc2ccc(NC(=O)Nc3ccccc3)cc21 | 42.2
Cc1cc(C(=O)N2CCN(c3nc4c(C(C)C)cccc4s3)CC2)on1 | 6.64
CCc1cc(=O)[nH]c(-n2nc(C3CC3)cc2NC(=O)C2CC2)n1 | 26.5
Cc1nc(-n2nc(C3CC3)cc2NC(=O)C(C)C)[nH]c(=O)c1C | 54.5
CC(=O)N(C)CC(=O)Nc1cnc(-n2ccnc2C)nc1 | 3.86
O=C(NC1CC1)c1cnc(-c2noc3cc(N4CCCCC4)ccc23)s1 | 46
COCCNC(=O)Cn1c(C)cc2nc(SC)n(CC(C)C)c(=O)c21 | -14.6
COc1ccc(-c2nnsc2C(=O)N2CCC(C(N)=O)CC2)cc1 | -1.7
COCCCNC1N=C(n2nc(C)cc2C)Nc2sc3c(c21)CCCC3 (centres undefined) | 10.6
O=C(c1ccc(COc2ccc(Cl)cc2)o1)N1N=CCC1(O)C(F)(F)F (centres undefined) | 30
O=C1CC(c2ccc(C(=O)O)cc2)c2c(sc3c2CCCC3)N1 (centres undefined) | -5.14
Cc1cc2c(cc1Cl)C=CC1(CCN(C(=O)N3CCOCC3)CC1)O2 | 23.2
CC(C)Nc1cc(-c2c[nH]nc2C2CCN(C(=O)C3CCC3)C2)ccn1 (centres undefined) | 81.8
CC(C)C[C@H](N)COc1cccc(F)c1Oc1ccc(Cl)cc1 | 84.7
Cc1ccc(Nc2nccc(C3CCN(CC(N)=O)C3)n2)nc1 (centres undefined) | -16.7
Cc1ccc(Oc2cc(F)ccc2O[C@@H]2CCC[C@@H](N)[C@H]2O)cc1 | -3.89
COc1cc(C)c(CN2CCc3nc4ccsc4c(=O)n3CC2)cc1C | -15.7
COc1ccc(CN2CCc3nc4ccsc4c(=O)n3CC2)c(C)c1C | 67.3
Cc1ccc(S(=O)(=O)N2C[C@H]3C[C@H](NC(=O)c4ccccn4)[C@H]3C2)cc1 | 64.3
Cc1cc(-c2cnc(NCc3ccc4c(c3)OCO4)nc2C(C)C)on1 | -1.23

SMILES | cytotoxicity at 10 µM [%]
Cc1ccc([C@]2(O)CC[C@H]3CN(Cc4ccc(Cl)cc4Cl)C[C@H]32)nc1 | 8.32
CN(C)S(=O)(=O)N1CCC(c2cccc(Cc3ccccc3Cl)n2)CC1 | 55.9
Cc1nccn1-c1cccc(N2CCC(OCC3CCCCO3)CC2)n1 (centres undefined) | 11.3
COC(=O)c1ncccc1N1CCCCC1 | -8.77
CCN(C)S(=O)(=O)N1CCCC(c2nc(-c3ccccc3)c[nH]2)C1 (centres undefined) | -8.02
COc1cc(NC(=O)N(C)C(C2CC2)C2CC2)ncn1 | -6.69
Cc1noc(C)c1CN(C)CCc1nc(-c2cccc(Cl)c2)no1 | 16.6
COC(=O)CCN(C)C(=O)c1csc(Cc2ccccc2F)n1 | 9.38
Cc1csc(N2CCCN(c3cc(C)nc(C)c3C#N)CC2)n1 | 22.6
Cc1nn(C)c(C)c1CCNC(C)c1ccc(-n2ccnc2C)cc1 (centres undefined) | 31.6
O=C(Nc1nccs1)C1CCCN1Cc1ccccn1 (centres undefined) | -20
c1cnnc(N2CCCC2CNCCc2cccs2)c1 (centres undefined) | -0.555
CC(C(=O)Nc1sccc1C(N)=O)N(C)CCOc1ccccc1 (centres undefined) | 2.59
c1ccc(C2CCCN(c3cncc(-n4cccn4)n3)CC2)cc1 (centres undefined) | 48
CCCS(=O)(=O)CC(=O)N1CCCC1c1noc(C2CC2)n1 (centres undefined) | 3.34
COc1ccc(Br)c(C(=O)NCC2CC2)c1 | 23.4
COCCN1CCN(CCS(=O)(=O)c2cccc(OC)c2)CC1 | -1.33
N#Cc1ccc(OCC(O)CN2CCN(c3nccs3)CC2)cc1 (centres undefined) | 2.06
Cc1nc(COc2ccc(CNCCn3cccn3)cc2)cs1 | -8.96
C=C(C)CN1CCC(NC(=O)NCCc2ccccc2OC)CC1 | 14.2
COCC(=O)NCc1cccc(OCCN(C)C2CCOCC2)c1 | 8.35
O=C(CN1CCCC1Cn1cncn1)NCC1(c2ccccc2)CC1 (centres undefined) | 4.74

SMILES | cytotoxicity at 10 µM [%]
Cc1nc(C)n(CC2CCCN2CC(=O)NCCc2ccsc2)n1 (centres undefined) | 0.932
O=C(c1c[nH]c(=O)[nH]1)N1CCc2ccccc21 | 81.9
Cc1cn2c(n1)C(CNCC1=Cc3cc(Cl)ccc3OC1)CCC2 (centres undefined) | 33.3
CC(C)n1nc2c(cc1=O)CN(c1ncnc3sccc13)CC2 | 49.7
COC(=O)c1sc(NCc2ccc(N3CCC(O)CC3)c(F)c2)nc1Cl | 44.5
Cc1ccc(-c2nc(CSCCC(=O)NC(N)=O)co2)cc1 | -2.69
Fc1cccc2ncnc(NCC3(N4CCOCC4)CCSC3)c12 (centres undefined) | 50.6
N#Cc1ccc(CN(CC(N)=O)C2CCCC2)cc1 | 38
CCc1nc(CN2CCCC(Nc3ncnc4ccsc34)C2)no1 (centres undefined) | 52.2
Cc1ncc(C(=O)NC2CCN(CCOc3ccc(Br)cc3)CC2)s1 | 7.28
CN1CCOC(C(=O)Nc2ccc3c(c2)nc(C(C)(C)C)n3C)C1 (centres undefined) | -1.8
CC1CCN(c2nc3c(cnn3-c3ccccc3)c(=O)[nH]2)CC1 | -9.5
CCc1nc(CN2CCN(c3ncnc4cc(F)ccc34)CC2)no1 | 41.5
NC(=O)C1CN(C(=O)Nc2cc(Cl)cc(Cl)c2)CCO1 (centres undefined) | 55.1
Cc1ccc(CN2CCC3(CC2)C(=O)NCCN3CC2CC2)o1 | -66.8
Cc1cn2c(=O)c(-c3ccnc(N(C)C4CCCCC4)n3)cnc2s1 | 9.49
Cc1cncc(NC(=O)c2ccc(CN3CC[C@H](O)C3)cc2)c1 | 12.4
Cc1noc(-c2ccnc(Oc3ccc(CN4CCCC4)cc3C)c2)n1 | 51.4
CC(C)c1cc(NCc2csc(N(C)C)n2)nc(N)n1 | 31.8
Cc1cnc(C)c(Oc2ccc(CN3CCCC3)cc2Cl)n1 | -1.37
Cc1ccccc1OC1CN(Cc2c(C)nc3ccccn23)C1 | 43.3
CN(Cc1cccc(-n2cccn2)c1)c1cc(N2CCCC2)nc(N)n1 | 51.6

SMILES | cytotoxicity at 10 µM [%]
CN(C)CCNC(=O)c1ccc(S(=O)(=O)N[C@@H]2CCNC2)cc1 | -49.2
O=S1(=O)CCC(CNc2cc(-c3ccccc3)nc3ccnn23)C1 (centres undefined) | 61.2
Cc1[nH]c2ccc(Cl)cc2c1CCNc1ncnc2c1CCNC2 | 22.4
COc1cc(Oc2ccc(C(F)(F)F)cn2)ccc1CN1CCCC1 | 51.5
OCC1(Cc2ccc(Cl)cc2)CCN(Cc2cccnc2)CC1 | -45.6
CCc1[nH]c2c(CNc3cc(C)nc(NC)n3)cc(C)cc2c1C | -41
Cc1ccccc1N1CCN(c2nc(N(C)C)nc3c2CCNC3)CC1 | 8.97
NCC1CCN(C2CCN(c3ccc(-c4ccco4)cc3)CC2)C1 (centres undefined) | 93.9
Cc1ccccc1CC1(CO)CCCN(c2ncnc3sccc23)C1 (centres undefined) | 27.5
CCCc1cncnc1N1CCC(NCc2cc3ccccc3[nH]2)CC1 | 15.8
Cc1c(-c2cnn(C)c2)nc(N)c(C#N)c1-c1ccc(CO)o1 | -117
COc1ccccc1C1CCN(c2ccc3cc[nH]c3n2)CC1 | -6.78
CC(C)(C)c1cn(CC2CCCN(c3cnc4ccccc4n3)C2)nn1 (centres undefined) | 42.9
FC(F)(F)c1nc(NC2CCCCC2)c2ccccc2n1 | 29.7
Cc1ccccc1-n1cc(-c2ccnc(NC(CO)C(C)C)n2)cn1 (centres undefined) | 7.12
Nc1nc2c(c(NC3CCCC3)n1)CCN(C(=O)C1CCOC1)CC2 (centres undefined) | -129
COCc1noc(-c2ccc(N3CCCCC3CO)nc2)n1 (centres undefined) | -2.38
FC(F)(F)c1nc(NC2CCCC2)c2ccccc2n1 | 15.8
CC(=O)c1ccc(N2CCC(CO)(CCOc3ccccc3)CC2)nc1 | 28.1
Cc1ccccc1-c1noc(CN2CCC(N3CCNC3=O)CC2)n1 | 11.6
O=C1NCCN1C1CCN(Cc2nc(-c3ccccc3)no2)CC1 | 30.3
Cc1cnn(C2CN(Cc3nc(-c4ccccc4C)no3)C2)c1 | -10.6

SMILES | cytotoxicity at 10 µM [%]
O=C(c1cc(Cl)c[nH]1)N1CCCC(c2cc(C(F)(F)F)[nH]n2)C1 (centres undefined) | 18
COc1cc(C(=O)Nc2nc(C)no2)cc(OC)c1Br | -8.78
Cc1cccc(C(=O)NCc2ccc(N3CCCCCC3)nc2)n1 | -5.34
CCc1cccc(N2CCC(NC(=O)c3ccco3)CC2)c1 | -4.38
Cc1nc(C)n(CC2CN(Cc3nc4ccccc4s3)CCO2)n1 (centres undefined) | 44.4
Cc1nc(C)n(CC2CCCN(c3ncnc4ccccc34)C2)n1 (centres undefined) | 17.4
COc1c(CNCc2ccc(C(=O)N(C)C(C)C)cc2)c(C)nn1C | 33.2
COc1c(C)cnc(CN2CCC(N(C)C(C)C(N)=O)CC2)c1C (centres undefined) | -3.38
Cc1cccc(NC2CCN(C(=O)Nc3cc(F)cc(F)c3)CC2)n1 | -0.961
Cc1ccoc1C(=O)NC1CCN(Cc2csc3c(F)cccc23)CC1 | 1.13
c1ccc(Sc2ccc3c(c2)OCO3)c(CNC2=NCCN2)c1 | 17.6
Cc1nnc(N2CC[C@H]3C[C@H](C(=O)N(C)C)O[C@@H]3C2)s1 | -80.9
O=C1N(Cc2cccnc2)CCC12CCCN(c1ncccn1)C2 (centres undefined) | -10.9
Cc1nnc(N2CC[C@@H](OCC3CC3)[C@@H](Cc3ccccc3)C2)s1 | 14.4
O=C(NC1CC1)[C@@H]1CCO[C@@H]2CCN(CC3CCC3)C[C@@H]21 | -101
O=C(NCc1cc(=O)n2c(n1)CN(CC1CC1)CCC2)c1ccsc1 | -103
Fc1ccc(CN2CCO[C@H]3[C@H](OCc4ccncc4)CC[C@@H]32)cc1 | -26.7
COc1ccc2c(c1)C1(CCNCC1)CC2NC1CC1 (centres undefined) | -117
O=C(Cc1ccncc1)N1CCC2(CC1)CC(c1ccccc1)CO2 (centres undefined) | -86.1
c1cnc(N2CCC3(CC2)CC(NCC2CC2)c2ccccc23)nc1 (centres undefined) | 22.4
CC(C)c1nnc(N2C[C@H]3CC[C@@H](C2)N(Cc2ccccc2)C3)s1 | -3.86
